Blank lines part the entries; values can stand above or below the compound they belong to.
Assays:
[1] = Octanol-water partition coefficient, log P of the compound; type: physicochemical
[2] = Inhibition of beta-hematin formation assessed as molar equivalents by BHIA assay relative to hemin; type: functional
[3] = Cytotoxicity against HMEC1 cells after 72 hrs by MTT assay; type: cell-based, HMEC-1; conditions: human
Outline: (§1)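 Cells were exposed to serial dilutions of compound for 72 h at 37 °C in 5% CO2. MTT was then added for another 3 h, and formazan was dissolved in SDS/DMF lysing buffer at pH 4.7. Absorbance was read at 550 nm against a 650 nm reference. […] Media: HMEC-1 in MCDB 131 with 10% FCS, EGF and hydrocortisone; K562 and WEHI 13 in RPMI 1640 with 10% FCS; HDF in DMEM with 10% FCS.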

[4] = Lipid accumulation ratio of the compound at pH 7.4; type: physicochemical
[5] = Cytotoxicity against mouse WEHI13 cells after 72 hrs by MTT assay; type: cell-based; outline: as §1
Plasmodium falciparum [6] = assay: Ratio of IC50 for chloroquine-resistant Plasmodium falciparum W2 to IC50 for chloroquine-sensitive Plasmodium falciparum D10
[7] = Vacuolar accumulation ratio of the compound at pH 5.2; type: ADME
[8] = Distribution coefficient, log D of the compound at pH 7.4; type: physicochemical; conditions: octanol/water
Plasmodium falciparum [9] = assay: Antimalarial activity against chloroquine-resistant Plasmodium falciparum W2 infected in human A+ erythrocytes after 72 hrs by parasite LDH assay; type: functional, organism-based; conditions: W2, 72 h
Outline: (§2)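 P. falciparum (D10 CQ-sensitive; W2 CQ-resistant) kept at 5% hematocrit in human A+ red cells in RPMI 1640 with 1% AlbuMax, hypoxanthine, 20 mM Hepes and glutamine, at 37 °C under 1% O2/5% CO2/94% N2. Asynchronous cultures (1–1.5% parasitaemia, 1% final hematocrit) were exposed to serial dilutions (final DMSO <1%) for 72 h. pLDH activity was read at OD650. IC50 given as mean ± SD of ≥3 experiments run in duplicate.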

Plasmodium falciparum [10] = assay: Ratio of chloroquine IC50 to compound IC50 for chloroquine-resistant Plasmodium falciparum W2
Plasmodium falciparum [11] = assay: Ratio of chloroquine IC50 to compound IC50 for chloroquine-sensitive Plasmodium falciparum D10
Plasmodium falciparum [12] = assay: Antimalarial activity against chloroquine-sensitive Plasmodium falciparum D10 infected in human A+ RBC after 72 hrs by parasite LDH assay; type: functional, organism-based; conditions: D10, 72 h; outline: as §2
[13] = Cytotoxicity against human K562 cells after 72 hrs by MTT assay; type: cell-based; outline: as §1
[14] = Cytotoxicity against HDF after 72 hrs by MTT assay; type: cell-based; conditions: human; outline: as §1

SMILES: Cc1c(CN2CCCC2)cc(-c2ccc(Cl)cc2)n1Nc1ccnc2cc(Cl)ccc12
- logP [1]: 5.17
- IC50 [2]: 0.36 equivalents
- CC50 at 72 h [3]: 7180 nM
- Ratio [4]: 11481.5
- CC50 at 72 h [5]: 2060 nM
- Ratio IC50 (Plasmodium falciparum [6]): 1.6
- Ratio [7]: 1513.6
- logD [8]: 4.06

SMILES: Cc1c(CN2CCCC2)cc(-c2ccc(Cl)cc2)n1CCCNc1ccnc2cc(Cl)ccc12
- logP [1]: 4.38
- IC50 (Plasmodium falciparum [9]): 243 nM
- IC50 [2]: 0.82 equivalents
- Ratio [4]: 223.9
- Ratio IC50 (Plasmodium falciparum [10]): 1.7
- Ratio IC50 (Plasmodium falciparum [11]): 0.8
- Ratio IC50 (Plasmodium falciparum [6]): 10.7
- IC50 (Plasmodium falciparum [12]): 22.7 nM
- Ratio [7]: 24547.1
- logD [8]: 2.35

- IC50 [2]: 1.27 equivalents
SMILES: CCN(CC)CCCC(C)Nc1ccnc2cc(Cl)ccc12 (stereo unspecified) [CHLOROQUINE]
- CC50 at 72 h [13]: > 25000 nM
- CC50 at 72 h [3]: > 32000 nM
- CC50 at 72 h [5]: > 38000 nM
- CC50 at 72 h [14]: > 38000 nM

SMILES: Cc1c(CN2CCCC2)cc(-c2ccc(F)cc2)n1Nc1ccnc2cc(Cl)ccc12
- logP [1]: 4.86
- IC50 (Plasmodium falciparum [9]): 78.1 nM
- CC50 at 72 h [13]: 1660 nM
- CC50 at 72 h [3]: 10100 nM
- Ratio [4]: 2818.4
- CC50 at 72 h [5]: 2710 nM
- Ratio IC50 (Plasmodium falciparum [10]): 5.7
- Ratio IC50 (Plasmodium falciparum [11]): 0.8
- Ratio IC50 (Plasmodium falciparum [6]): 2.4
- IC50 (Plasmodium falciparum [12]): 32.6 nM
- Ratio [7]: 1548.8
- logD [8]: 3.45

SMILES: CCN(CC)Cc1cc(-c2ccccc2)n(Nc2ccnc3cc(Cl)ccc23)c1C
- CC50 at 72 h [13]: 3620 nM
- CC50 at 72 h [3]: 16700 nM
- CC50 at 72 h [5]: 4380 nM
- Ratio IC50 (Plasmodium falciparum [6]): 1.4

SMILES: CCN(CC)Cc1cc(-c2ccc(C)cc2)n(Nc2ccnc3cc(Cl)ccc23)c1C
- IC50 (Plasmodium falciparum [9]): 55.4 nM
- CC50 at 72 h [3]: 7050 nM
- CC50 at 72 h [5]: 3650 nM
- Ratio IC50 (Plasmodium falciparum [10]): 6.4
- Ratio IC50 (Plasmodium falciparum [11]): 0.6
- CC50 at 72 h [14]: 10300 nM
- Ratio IC50 (Plasmodium falciparum [6]): 1.7
- IC50 (Plasmodium falciparum [12]): 32.7 nM

SMILES: CCN(CC)Cc1cc(-c2ccc(Cl)cc2)n(CCCNc2ccnc3cc(Cl)ccc23)c1C
- IC50 (Plasmodium falciparum [9]): 180 nM
- Ratio IC50 (Plasmodium falciparum [10]): 2.3
- Ratio IC50 (Plasmodium falciparum [11]): 0.7
- Ratio IC50 (Plasmodium falciparum [6]): 6.9
- IC50 (Plasmodium falciparum [12]): 26 nM

SMILES: CCN(CC)Cc1cc(-c2ccc(Cl)cc2)n(Nc2ccnc3cc(Cl)ccc23)c1C
- CC50 at 72 h [3]: 5810 nM
- CC50 at 72 h [5]: 1450 nM
- Ratio IC50 (Plasmodium falciparum [6]): 1.6

SMILES: CCN(CC)Cc1cc(-c2ccc(N)cc2)n(Nc2ccnc3cc(Cl)ccc23)c1C
- IC50 (Plasmodium falciparum [9]): 313 nM
- Ratio IC50 (Plasmodium falciparum [10]): 0.9
- Ratio IC50 (Plasmodium falciparum [11]): 0.5
- Ratio IC50 (Plasmodium falciparum [6]): 5.8
- IC50 (Plasmodium falciparum [12]): 53.4 nM

SMILES: Cc1ccc(-c2cc(CN3CCCC3)c(C)n2Nc2ccnc3cc(Cl)ccc23)cc1
- logP [1]: 5.19
- IC50 (Plasmodium falciparum [9]): 65.8 nM
- IC50 [2]: 0.45 equivalents
- CC50 at 72 h [3]: 7150 nM
- Ratio [4]: 8128.3
- CC50 at 72 h [5]: 4480 nM
- Ratio IC50 (Plasmodium falciparum [10]): 5.4
- Ratio IC50 (Plasmodium falciparum [11]): 0.6
- CC50 at 72 h [14]: 13200 nM
- Ratio IC50 (Plasmodium falciparum [6]): 2.1
- IC50 (Plasmodium falciparum [12]): 30.7 nM
- Ratio [7]: 1862.1
- logD [8]: 3.91

SMILES: Cc1c(CN2CCCC2)cc(-c2ccccc2)n1Nc1ccnc2cc(Cl)ccc12
- logP [1]: 4.6
- CC50 at 72 h [13]: 2920 nM
- IC50 [2]: 0.54 equivalents
- CC50 at 72 h [3]: 12900 nM
- Ratio [4]: 1905.5
- CC50 at 72 h [5]: 3880 nM
- Ratio IC50 (Plasmodium falciparum [6]): 3.3
- Ratio [7]: 1698.2
- logD [8]: 3.28

SMILES: Cc1c(CN2CCCC2)cc(-c2ccc(N)cc2)n1Nc1ccnc2cc(Cl)ccc12
- logP [1]: 4.38
- IC50 (Plasmodium falciparum [9]): 455 nM
- Ratio [4]: 107.1
- Ratio IC50 (Plasmodium falciparum [10]): 0.5
- Ratio IC50 (Plasmodium falciparum [11]): 0.5
- Ratio IC50 (Plasmodium falciparum [6]): 10.6
- IC50 (Plasmodium falciparum [12]): 43.1 nM
- Ratio [7]: 16982.4
- logD [8]: 2.03

SMILES: Cc1c(CN2CCCC2)cc(-c2ccc(C(F)(F)F)cc2)n1Nc1ccnc2cc(Cl)ccc12
- logP [1]: 5.28
- IC50 (Plasmodium falciparum [9]): 59 nM
- CC50 at 72 h [13]: 1220 nM
- CC50 at 72 h [3]: 4700 nM
- Ratio [4]: 52480.8
- CC50 at 72 h [5]: 2680 nM
- Ratio IC50 (Plasmodium falciparum [10]): 6.7
- Ratio IC50 (Plasmodium falciparum [11]): 0.5
- Ratio IC50 (Plasmodium falciparum [6]): 1
- IC50 (Plasmodium falciparum [12]): 58 nM
- Ratio [7]: 912
- logD [8]: 4.72

SMILES: CCN(CC)Cc1cc(-c2ccc(F)cc2)n(Nc2ccnc3cc(Cl)ccc23)c1C
- IC50 (Plasmodium falciparum [9]): 79.8 nM
- CC50 at 72 h [13]: 2360 nM
- CC50 at 72 h [3]: 18600 nM
- CC50 at 72 h [5]: 3020 nM
- Ratio IC50 (Plasmodium falciparum [10]): 5
- Ratio IC50 (Plasmodium falciparum [11]): 0.5
- Ratio IC50 (Plasmodium falciparum [6]): 1.3
- IC50 (Plasmodium falciparum [12]): 61.6 nM
